EBV gp42 block: blocks Epstein-Barr virus glycoprotein 42 binding; AID 1085; inhibition, % (tested at 21.74 µM); Q1HVG2; actives 0.42% (n = 220,000); Fluorescence polarization binding assay, mP read-out; in the data active means inhibition above about 50%
Target sequence (Q1HVG2 whole entry, looked up): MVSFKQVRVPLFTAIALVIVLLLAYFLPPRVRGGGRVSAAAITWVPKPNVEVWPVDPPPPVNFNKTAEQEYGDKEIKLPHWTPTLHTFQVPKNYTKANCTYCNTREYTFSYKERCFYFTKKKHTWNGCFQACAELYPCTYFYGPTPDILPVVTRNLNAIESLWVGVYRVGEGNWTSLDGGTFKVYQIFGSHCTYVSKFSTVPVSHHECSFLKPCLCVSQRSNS
LANA DNA inh: KSHV C-LANA DNA binding inhibition. MBP-C-LANA/FAM-LBS DNA binding, fluorescence polarization. AID 504423. inhibition, % at 9 µM. actives 0.078% (n = 340,000);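 active means highest replicate inhibition at or above 60% at 9 µM, even if other replicates fall short; inactive means all replicates below 60% inhibition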;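 further: 0% = neutral control wells and 100% = 4 µM acridine orange control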
Keap1-Nrf2 PPI: inhibitors of human Keap1-Nrf2 protein-protein interaction; actives 0.15% (n = 340,000); AID 504523; Q14145; Keap1 Kelch-Nrf2 peptide fluorescence polarization, 1536-well; inhibition, % at 9.4 µM; in the data active means inhibition above about 12%;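 further: human Keap1 Kelch domain with fluorescein labeled Nrf2 9mer peptide probe; 0% = neutral control wells and 100% = peptide positive control; higher means more block of Keap1 binding to Nrf2 peptide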
GRK2 inh: human GRK2 inhibition via aptamer displacement | P25098 | bead flow cytometry, FAM-aptamer displacement from GRK2 | inhibition of aptamer binding, % at 10 µM | actives 0.59% (n = 330,000) | AID 488847;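 active means inhibition of aptamer binding above 40%, roughly 3 SD of noise, on plates passing a quality check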;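 further: median bead fluorescence of bound FAM aptamer so fluorescent compounds give negative values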
T cell modulator: T cell immune modulators affecting CD8 T cell-vesicle binding; 2C CD8+ T cell-vesicle binding, flow cytometry; hits give low values; AID 2052; response (vesicle binding), % at 7 µM; actives 0.068% (n = 330,000);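 active means response, share of CD8 T cells binding vesicles, and their 90th percentile fluorescence all below set limits, cut at about 80% in these data, passing the limit was not always enough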;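 further: values below 100% mean blocked vesicle binding to the CD8+ T cells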
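System: murine 2C transgenic CD8+ T lymphocytes; also added: QL9-loaded Drosophila micro-vesicles; times: binding 1.5 h at 37 °C; measured by: flow cytometry, PE anti-B7-1 (FL2) versus Alexa647 anti-CD8 (FL8), PFA-fixed; control set: Peptide-free naked vesicles (low) and QL9 vesicles with 0.7% DMSO vehicle (high)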
MEX-5 binding: C. elegans MEX-5 TCR-2 RNA binding activity | actives 0.38% (n = 300,000) | MEX-5/FITC-TCR2 RNA binding, fluorescence polarization; hits give low values | activity score (negative = inhibition of binding), % at 10 µM | Q9XUB2 | AID 1832;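 active means inhibition past about -25% in most replicates, and total fluorescence under double the plate's negative control median, limit read from the data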;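 further: 0% = DMSO and -100% = 5 µM competing unlabeled TCR2 RNA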
Target sequence (Q9XUB2 whole entry, looked up): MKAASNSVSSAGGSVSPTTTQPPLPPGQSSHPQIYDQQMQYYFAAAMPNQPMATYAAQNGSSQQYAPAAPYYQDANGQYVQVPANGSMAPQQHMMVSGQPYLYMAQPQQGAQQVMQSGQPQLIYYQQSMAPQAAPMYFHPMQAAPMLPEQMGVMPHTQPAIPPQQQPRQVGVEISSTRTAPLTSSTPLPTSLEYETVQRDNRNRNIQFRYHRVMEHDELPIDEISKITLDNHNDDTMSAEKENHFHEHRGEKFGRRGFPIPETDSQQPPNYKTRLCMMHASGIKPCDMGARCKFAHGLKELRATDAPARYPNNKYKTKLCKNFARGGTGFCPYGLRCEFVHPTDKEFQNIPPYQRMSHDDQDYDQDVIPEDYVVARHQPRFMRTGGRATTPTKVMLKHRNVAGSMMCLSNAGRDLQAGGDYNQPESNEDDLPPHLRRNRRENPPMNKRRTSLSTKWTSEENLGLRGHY
GRK2 inh confirm: human GRK2 inhibition confirmation, cherry pick 1; aptamer displacement, % at 10 µM; bead-bound GRK2, FAM-aptamer displacement, flow cytometry; shares compounds with GRK2 inh; AID 504451; actives 4% (n = 2,000);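 active means aptamer displacement above 40%, near three times the noise of non-fluorescent compounds, on plates passing quality checks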;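 further: negative values mostly reflect intrinsic compound fluorescence rather than true enhancement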
FAM quench CP1: counter-screen for GRK2 aptamer inhibitors: fluorescent aptamer quenchers | shares compounds with GRK2 inh | Carboxyfluorescein RNA aptamer on beads, flow cytometry quenching; hits give low values | fluorescence response (% of DMSO), % at 10 µM | 2,000 tested, under 10 active;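 active means compounds that quench the bead-bound fluorescent RNA probe, cutting fluorescence to under half of the solvent control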;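 further: counterscreen run without GRK2 so only probe quenching by compound is measured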
GRK2 CP2: confirmation of human GRK2 inhibitors binding RNA aptamer site | bead-bound GRK2, FAM-aptamer displacement, flow cytometry | inhibition of aptamer binding, % at 10 µM | AID 504782 | shares compounds with GRK2 inh | 360 tested, under 10 active;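 active means inhibition of aptamer binding above 40%, about triple the noise seen with nonglowing compounds, on plates passing quality control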;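 further: negative values mostly come from compounds that fluoresce themselves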
FAM quench CP2: aptamer fluorescence quenching in GRK2 counter-screen. shares compounds with GRK2 inh. carboxyfluorescein RNA aptamer beads, flow cytometry quenching; hits give low values. fluorescence response vs DMSO, % at 10 µM. 360 tested, under 10 active. AID 588494;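 active means response vs DMSO under 50%, meaning signal dropped by over half, treated as fluorescence quencher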;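 further: labelled aptamer on streptavidin beads without GRK2 as a quench counter-screen; 100% = bead fluorescence of DMSO wells and lower means quenching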
The depositor's hits bear a star; i = inactive; x = no result shown. Shown are actives, neighbours in structure and some others; about 1.3% of the full set was active somewhere.

SMILES	EBV gp42 block	LANA DNA inh	Keap1-Nrf2 PPI	GRK2 inh	T cell modulator	MEX-5 binding	GRK2 inh confirm	FAM quench CP1	others
COc1ccc([C@H]2CC(=O)C=C(c3cc(Cl)ccc3C)C2)cc1	x	1	-8	0	298	x	x	x
O=C(Cc1ccccc1)NS(=O)(=O)c1ccc(N=NN2CCOCC2)cc1	-1	-1	4	26	105	0	-3	99
COc1ccc(C(=O)N/C(=C\c2ccccc2)C(=O)Nc2cccc(C(=O)O)c2)cc1	x	0	-2	90*	256	2	1	105
O=C1CN(C(=O)c2cc3ccccc3o2)c2ccccc2N1	-45	-1	-5	1	325	3	x	x
O=[N+]([O-])c1cc(Br)c(O)c(C=Nc2ccc(N3CCOCC3)cc2)c1	10	-1	-5	51*	179	0	0	103
CC(C)NC(=O)NC(=O)COC(=O)/C=C/c1ccccc1[N+](=O)[O-]	-2	0	-2	100*	459	0	1	102
O=C(NCC1CCCO1)C1CCCCN1S(=O)(=O)c1ccc(F)cc1 (stereo unspecified)	-16	0	1	0	516	1	x	x
CNC(=O)c1c(NC(=O)c2ccc(S(=O)(=O)N3CCCC3)cc2)sc2c1CCN(C(C)C)C2	x	x	x	0	245	-1	x	x
O=C(Nc1ccc(N2CCCC2)c(Cl)c1)c1cccnc1	-6	0	-2	60*	316	-1	-14	37*
CCN(CC(=O)Nc1c(F)cccc1F)C(=O)c1ccc2ccccc2n1	x	0	-3	0	195	1	x	x
COc1ccc(NC(=O)CN(C)C(=O)c2ccc(NS(=O)(=O)c3ccc(C)c([N+](=O)[O-])c3)cc2)cc1	x	0	-5	3	140	1	x	x
O=C1NCCN(Cc2cccc(Oc3ccccc3)c2)C1CC(=O)N1CCCCC1 (stereo unspecified)	x	0	-2	0	346	6	x	x
O=[N+]([O-])c1cccnc1N1CCN(c2ccccc2F)CC1	8	0	-1	46*	241	-2	-3	100
CCOC(=O)c1c(C)[nH]c(C(=O)Nc2ccc3c(c2)OCO3)c1C	-33	x	x	2	135	0	x	x
COc1ccc(CC(=O)Nc2cccc(C(=O)Nc3cccc(C)c3)c2)cc1	-4	x	x	2	174	0	x	x
CC(C)c1nnc(NC(=O)CCc2ccccc2)s1	x	-1	3	0	194	3	x	x
COC(=O)CSc1nnc(-c2ccc(S(=O)(=O)N3CCCC3)cc2)o1	x	-2	3	0	373	2	x	x
CCOC(=O)C1CCCCN1Cc1ccc(F)cc1 (stereo unspecified)	-14	-1	1	75*	359	3	0	102
CCC1CCCCN1Cc1nc2c(c(=O)n(C)c(=O)n2C)n1CCC(C)C (stereo unspecified)	x	1	-5	4	435	1	0	102
CCCCCn1c(=S)[nH]c2ncccc2c1=O	-8	0	-3	2	176	-4	x	x
CSc1ccc(Cl)c(C(=O)N2CCN(c3ncccn3)CC2)c1	x	1	-2	43*	256	x	x	x	GRK2 CP2=9;FAM quench CP2=101
CCc1ccc2nc(SCC(=O)Nc3ccccc3N3CCOCC3)c(C#N)cc2c1	-4	2	-2	0	56	0	x	x
CC(=O)Oc1ccc(C(=O)[C@H]2[C@H]3C(=O)N(c4cccc5ccccc45)C(=O)[C@H]3[C@@H]3C=CC=NN32)cc1	-21	0	-2	73*	175	3	x	x	GRK2 CP2=8;FAM quench CP2=101
Cc1cccc(C(=O)O/N=C(\N)c2ccc(Cl)cc2)c1	x	0	0	11	236	-1	-2	100
NS(=O)(=O)c1cccnc1Nc1ccc(Cl)c(Cl)c1	3	-1	0	0	308	-1	x	x
SMILES	EBV gp42 block	LANA DNA inh	Keap1-Nrf2 PPI	GRK2 inh	T cell modulator	MEX-5 binding	GRK2 inh confirm	FAM quench CP1	others
Cn1c(N)c(C(=O)COC(=O)CSc2ccccc2)c(=O)n(C)c1=O	-15	2	0	2	237	1	x	x
C[N+](C)(C)CCOC(=O)CCC(=O)OCC[N+](C)(C)C	x	-8	-2	2	432	x	x	x
O=C(/C=C/c1cccc(Br)c1)NCC1CCCCC1	10	-1	-2	0	322	x	x	x
Cc1noc(C)c1COc1cccc(C(=O)NCc2cccc(Cl)c2)c1	-63	1	-7	5	253	-1	-3	100
Cc1oc2c(c(C)cc3oc(=O)c(CC(=O)NCCCO)c(C)c32)c1C	x	-1	-2	2	279	-4	x	x
Fc1ccc(CNc2cnccn2)cc1	-8	0	-3	64*	310	1	-1	100
Cc1cc(C)n(CCN(C)Cc2nc(Cc3ccccc3F)no2)n1	-18	1	-6	2	288	0	x	x
O=C(CSc1nnc(CNC(=O)c2ccccc2F)o1)c1ccc(Cl)cc1	-6	1	-3	1	249	3	x	x
Cc1ccc(C(=O)N2CCN(c3ccccn3)CC2)cc1	-6	-2	3	0	503	1	x	x
COc1ccc(-c2cc(C(=O)N(C)Cc3nc4ccccc4c(=O)[nH]3)c3ccccc3n2)cc1OC	x	-1	2	29	401	x	0	101
Cc1ccc(-c2noc(C3CCCN(C(=O)c4cccc(F)c4)C3)n2)cc1 (stereo unspecified)	x	1	-7	100*	224	0	0	103
O=C(NNC(=S)NCc1ccccc1)c1ccc2c(c1)OCO2	-11	-1	-2	4	316	-2	x	x
Cc1ccc(NC(=O)COc2ccc(/C=N/NC(=O)CSCc3ccccc3)cc2)cc1	-7	-1	-6	0	335	1	x	x
COc1ccccc1C(=O)NCCC(=O)NCC(c1ccccc1OC)N1CCCC1 (stereo unspecified)	x	1	-2	21	154	5	x	x
CS(=O)(=O)c1ccc(Cl)c(NC(=O)CN2CCN(S(=O)(=O)/C=C/c3ccccc3)CC2)c1	x	-1	-1	x	x	x	x	x

Compound activity (PubChem BioAssay)
